Compound activity (PubChem BioAssay)
Hits are enriched below; roughly 1.1% of the tested compounds scored in any of these assays.
ERAP1 HTS inh = human ERAP1 aminopeptidase inhibitors, primary screen, biochemical, single point, plate reader; recombinant ERAP1, Leu-AMC fluorescence, 60 min; 340,000 tested, 0.15% active; AID 652197, 2013; Endoplasmic reticulum aminopeptidase 1 (Homo sapiens), Q9NZ08; inhibition, % at 10.7 µM;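 active = mean replicate inhibition of at least 30%, or all replicates individually reaching that 30% level; inactive = mean below 30% and not every replicate reaching it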;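 note: 0% = neutral control wells and 100% = L-leucinethiol positive control wells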
CAL PDZ FP-1 = CAL PDZ peptide-binding inhibitors, primary screen, biochemical, fluorescence polarization, Cer-tagged CAL PDZ, HTS. 330,000 tested, 0.02% active. purified CAL PDZ, TMR-peptide fluorescence polarization, 1 h. AID 504414, 2011. inhibition, % at 20 µM;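 active = highest replicate inhibition of at least 40%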;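 note: plate controls were DMSO neutral control wells for no effect and unlabeled competitor peptide control wells for full effect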
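material = purified tagged CAL PDZ domain construct (CerCALP) | buffer or medium = sodium phosphate/NaCl buffer pH 7.4 with TCEP, IgG, Thesit | reagent = TMR-labelled reporter peptide T*-PRC34 bound in PDZ groove | incubation = 1 h room-temperature incubation prior to read | measured by = fluorescence polarization (mP) | evaluation = percent inhibition from loss of millipolarization | control set = unlabelled peptide and DMSO controls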
ERp5 block = inhibitors of ERp5-driven insulin aggregation, primary screen, biochemical, turbidity, absorbance 650 nm, single point; AID 651711, 2012; 90 min; 350,000 tested, 0.05% active; Protein disulfide-isomerase A6 (Homo sapiens), Q15084; inhibition, % at 9.99 µM;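 active = mean replicate inhibition above about 25%, with every replicate also reaching it, limit read from the data, passing the limit was not always enough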
PDI inh = inhibitors of human PDI, primary screen, biochemical, turbidity, single point, plate reader; Protein disulfide-isomerase (Homo sapiens), P07237; PDI insulin aggregation turbidity, A650, 90 min; inhibition, % at 10 µM; 350,000 tested, 0.052% active; AID 588391, 2011;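 active = mean inhibition across replicates of 30% or more, whatever share of single replicates reach that level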
CAL PDZ FP-2 = untagged CAL PDZ binding inhibitors, primary screen, biochemical, fluorescence polarization, HTS | Golgi-associated PDZ and coiled-coil motif-containing protein (Homo sapiens), Q9HD26 | purified CAL PDZ, TMR-peptide fluorescence polarization, 1 h | inhibition, % at 24.9 µM | 300,000 tested, 0.92% active;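 active = mean inhibition of at least 30% with at least half of replicates also reaching 30%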;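 note: 0% = DMSO neutral control and 100% = excess unlabeled competitor peptide PRC23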
Rin1-Abl PPI inh = inhibitors of Rin1-Abl protein binding, primary screen, biochemical, TR-FRET; inhibition, % at 7.35 µM; 360,000 tested, 0.4% active; AID 588664, 2011; in the data active = inhibition above about 5%, passing the limit was not always enough
Rin1 Abl conf = Rin1-Abl binding inhibitor retest, confirmation, biochemical, TR-FRET | purified proteins | 1,300 tested, 49% active | shares compounds with Rin1-Abl PPI inh | inhibition, % at 7.35 µM | AID 602124, 2011
GFP quench = GFP fluorescence inhibitors and quenchers, artefact control for Rin1-Abl interaction inhibitor project, biochemical; shares compounds with Rin1-Abl PPI inh; inhibitors/quenchers counterscreen; inhibition, % at 6.75 µM; 1,300 tested, 8.5% active; AID 602125, 2011;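 note: ABL1-eGFP fusion protein alone without its partner RIN1-SBP; 0% = protein with vehicle and 100% = wells lacking protein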
GFP quench DR = GFP fluorescence inhibitors and quenchers, dose response, artefact control for Rin1-Abl interaction inhibitor project, biochemical. 230 tested, under 10 active. shares compounds with Rin1-Abl PPI inh. GFP fluorescence interference/quenching counterscreen. AID 602182, 2012. IC50, µM; call rule not given here;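 note: ABL1-eGFP fusion protein alone without its RIN1 binding partner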
Active calls of the source: *; x = not tested or not shown; ! = repeats disagree. Cut-off read from the data, not from the text of the source, unless noted: active = inhibition above about 6.5%; inactive = the rest.

SMILES	ERAP1 HTS inh	CAL PDZ FP-1	ERp5 block	PDI inh	CAL PDZ FP-2	Rin1-Abl PPI inh	Rin1 Abl conf	GFP quench	others
Cc1nn(-c2ccccc2)c(C)c1C(=O)OCC(=O)N(C)c1ccccc1	-2	-2	5	0	-4	9.0*	2	-1
CCC1C(=O)NCCN1C(=O)c1ccc(OC)c(OC2CCN(C(C)=O)CC2)c1 (centres undefined)	-1	-2	8	-2	0	8.4*	0	-2
O=C(NCCCO)c1ccc2nc(-c3ccco3)c(-c3ccco3)nc2c1	11	0	-4	6	2	11*	2	11*
C[C@@H](O)C#Cc1ccc([C@H]2[C@@H](CO)N3CCCCN(C(=O)Nc4ccccc4)C[C@H]23)cc1	0	x	1	x	x	x	x	x
C[C@H](CO)N1C[C@H](C)[C@H](CN(C)S(=O)(=O)c2cn(C)cn2)Oc2c(NC(=O)c3cnccn3)cccc2C1=O	0	x	5	x	x	x	x	x
COc1cc2c(cc1OC)C(C)N(C(=O)c1ccc(Br)o1)CC2 (centres undefined)	x	0	x	-15	-6	11*	5	2
Cc1noc(C)c1NC(=O)Nc1ccc2c(c1)C(=O)N([C@@H](C)CO)C[C@@H](C)[C@H](CN(C)CC1CCCCC1)OCCCC[C@@H](C)O2	0	x	-2	x	x	x	x	x
Cc1ccc(-n2c(SCc3cc(=O)n4ccsc4n3)nnc2-c2cccnc2)c(C)c1	-8	-1	-3	1	-2	17*	19*	0	GFP quench DR=>68
CC(=O)Nc1cccc(-c2ccnc3c2CC(C(=O)NCc2ccc(N4CCN(C)CC4)cc2)O3)c1 (centres undefined)	5	x	0	1	x	31*	28*	-1	GFP quench DR=>68
O=c1c(O)cccc2cc(O)c(O)c(O)c12	4	1	4	-3	8	43*	39*	33*
Cc1ccccc1-c1ccccc1[C@H]1[C@@H](C#N)N(C(=O)c2ccccc2)[C@H]1CO	0	x	-2	x	x	x	x	x
C[C@@H]1CCCCO[C@@H](CN(C)S(=O)(=O)c2ccccc2)[C@@H](C)CN([C@H](C)CO)C(=O)c2cc(NS(=O)(=O)c3ccc(F)cc3)ccc2O1	-3	x	-10	-2	x	51*	60*	0	GFP quench DR=>68
O=C(CSC1=NNC(c2ccccn2)S1)Nc1ccccc1 (centres undefined)	x	-2	-9	4	x	6.5*	-6	3
COC(=O)C1=C(O)/C(=C\c2ccc(CNS(=O)(=O)c3ccccc3)o2)N=C1C	x	-2	x	0	-4	6.0*	-1	3
CCCC(=O)NC(c1ccccc1OC)c1ccc2cccnc2c1O (centres undefined)	x	0	x	8	-4	7.0*	5	3
CN(C(=O)c1ccc(OC2CCN(Cc3ccccn3)CC2)cc1)C1CCCCC1	-1	-1	-5	-6	-6	-3	x	x
CN1CCCN(c2cc(-c3ccc4ccccc4c3)nc3ccnn23)CC1	7	x	-3	2	x	13*	12*	12*
Cc1cc(-c2nn(-c3ccccc3F)cc2CN2CCCC(O)C2)c(C)s1 (centres undefined)	0	-3	-4	0	-3	5.7*	1	0
Cc1nc(NC(=O)CSc2nnc(C3CC3)n2C)sc1C(=O)N(C)C	-2	-3	2	8	x	2	x	x
COc1ccc(CN2CCC(n3nccc3NC(=O)C3CCCC3)CC2)c(OC)c1	2	-2	7	-6	-1	0	x	x
O=S(=O)(Nc1cc2nc3ccccc3nc2n1Cc1ccccc1)c1ccc(Cl)cc1	-1	-1	0	4	-2	30*	28*	-2	GFP quench DR=>68
CN1C=CC=C/C1=C1\SC(=S)N(c2ccccc2)C1=O	x	0	x	-2	-3	-4	x	x
CCCN(CC(=O)Nc1ccccc1OC)C(=O)CC1CCCC1	-1	2	10	13	0	-3	x	x
COc1ccc2c3c(n(C)c2c1)[C@@H](CO)N(C(=O)c1ccc(F)cc1)CC31CCN(C)CC1	-1	x	-2	x	x	x	x	x
CCN1CCN(Cc2oc(CO)cc(=O)c2O)CC1	x	-1	x	1	-5	5.0*	1	-1
C=CCn1c(C)nnc1SCC(=O)Nc1nc(C)c(C(=O)N(C)C)s1	-2	-2	-1	-4	-3	13*	0	0
COc1ccccc1C(=O)N=C1NC(=O)CC2C(=O)NCCN12 (centres undefined)	-1	0	3	-6	x	8.8*	-3	2
CN(C)CC(=O)N1CCCCN2[C@H](CO)[C@H](c3ccc(/C=C/c4ccccc4)cc3)[C@H]2C1	-1	x	1	x	x	x	x	x
COc1ccc(CN(CCC(c2ccc(F)cc2)C2CCOC(C)(C)C2)C(=O)c2ccco2)cc1 (centres undefined)	-5	-2	5	11	-7	5.5*	18*	0
